According to ChEMBL document CHEMBL4038304, “Chiral Indolylarylsulfone Non-Nucleoside Reverse Transcriptase Inhibitors as New Potent and Broad Spectrum Anti-HIV-1 Agents” (J Med Chem, 2017):

Legend:
[1] = tested on: Human immunodeficiency virus 1; assay: Antiviral activity against HIV1 NL4-3 infected in human […] cells assessed as protection against virus-induced cytopathic effect measured on day 5 post infection by MTT assay; format: functional, cell-based; settings: Human immunodeficiency virus 1, NL4-3, 120 h
Summary of the method: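 Values are means of two to three independent experiments, each run in triplicate. The lowest detectable concentration is reported where activity fell below the assay limit.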

[2] = tested on: Human immunodeficiency virus 1; assay: Antiviral activity against HIV1 harboring reverse transcriptase K103N mutant infected in human […] cells assessed as protection against virus-induced cytopathic effect measured on day 5 post infection by MTT assay; format: functional, cell-based; settings: Human immunodeficiency virus 1, 120 h
[3] = tested on: Human immunodeficiency virus 1; assay: Antiviral activity against HIV1 harboring reverse transcriptase Y181C mutant infected in human […] cells assessed as protection against virus-induced cytopathic effect measured on day 5 post infection by MTT assay; format: functional, cell-based; settings: Human immunodeficiency virus 1, 120 h
[4] = tested on: Human immunodeficiency virus 1; assay: Antiviral activity against HIV1 harboring reverse transcriptase Y188L mutant infected in human […] cells assessed as protection against virus-induced cytopathic effect measured on day 5 post infection by MTT assay; format: functional, cell-based; settings: Human immunodeficiency virus 1, 120 h
[5] = tested on: Human immunodeficiency virus 1; assay: Antiviral activity against HIV1 harboring reverse transcriptase K103N /[…] double mutant infected in human […] cells assessed as protection against virus-induced cytopathic effect measured on day 5 post infection by MTT assay; format: functional, cell-based; settings: Human immunodeficiency virus 1, 120 h
[6] = molecular target: Human immunodeficiency virus type 1 reverse transcriptase (Human immunodeficiency virus 1, UniProt Q72547); assay: Inhibition of HIV1 NL4-3 reverse transcriptase His-tagged p66/p51 associated RNA dependent DNA polymerase activity expressed in Escherichia coli assessed as reduction in [3H]dTTP incorporation using poly(rA)/oligo(dT) as template/primer by scintillation counting analysis
[7] = molecular target: Human immunodeficiency virus type 1 reverse transcriptase (Human immunodeficiency virus 1, UniProt Q72547, K103N); assay: Inhibition of HIV1 reverse transcriptase p66 K103N mutant associated RNA dependent DNA polymerase activity expressed in Escherichia coli assessed as reduction in [3H]dTTP incorporation using poly(rA)/oligo(dT) as template/primer by scintillation counting analysis
[8] = molecular target: Human immunodeficiency virus type 1 reverse transcriptase (Human immunodeficiency virus 1, UniProt Q72547, Y181I); assay: Inhibition of HIV1 reverse transcriptase p66 Y181I mutant associated RNA dependent DNA polymerase activity expressed in Escherichia coli assessed as reduction in [3H]dTTP incorporation using poly(rA)/oligo(dT) as template/primer by scintillation counting analysis
[9] = Inhibition of HIV1 reverse transcriptase p66 K103N/[…] double mutant associated RNA dependent DNA polymerase activity expressed in Escherichia coli assessed as reduction in [3H]dTTP incorporation using poly(rA)/oligo(dT) as template/primer by scintillation counting analysis; design: species or system Human immunodeficiency virus 1
[10] = Cytotoxicity against human MT4 cells assessed as cell viability by MTT assay; format: cell-based
Summary of the method: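 Uninfected MT-4 cells scored for viability by MTT. […] Values are means of two to three independent experiments, each run in triplicate.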

[11] = Selectivity index, ratio of CC50 for human MT4 cells to EC50 for HIV1 NL4-3 infected in human MT4 cells; format: toxicity, cell-based; settings: read-out: Ratio CC50/EC50
Summary of the method: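 SI computed as CC50/EC50, using the MTT-based CC50 in uninfected MT-4 cells and the MTT-based EC50 against HIV-1 NL4-3-induced cell death in MT-4 cells. Experiments were run in triplicate, two to three times.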

[12] = tested on: Human immunodeficiency virus 1; assay: Ratio of EC50 for HIV-1 harboring reverse transcriptase K103N mutant infected in human MT4 cells to EC50 for HIV1 NL4-3 infected in human MT4 cells; format: functional
Summary of the method: (§1)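 Fold change calculated as EC50 against the stated resistant mutant HIV-1 strain divided by EC50 against wild-type NL4-3. Both EC50s come from MTT read-out of virus-induced death in MT-4 cells, mean of two to three independent experiments each in triplicate.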

[13] = tested on: Human immunodeficiency virus 1; assay: Ratio of EC50 for HIV-1 harboring reverse transcriptase Y181C mutant infected in human MT4 cells to EC50 for HIV1 NL4-3 infected in human MT4 cells; format: functional; summary of the method: as §1
[14] = tested on: Human immunodeficiency virus 1; assay: Ratio of EC50 for HIV-1 harboring reverse transcriptase K103N/[…] double mutant infected in human MT4 cells to EC50 for HIV1 NL4-3 infected in human MT4 cells; format: functional; summary of the method: as §1
[15] = tested on: Human immunodeficiency virus 1; assay: Ratio of EC50 for HIV-1 harboring reverse transcriptase Y188L mutant infected in human MT4 cells to EC50 for HIV1 NL4-3 infected in human MT4 cells; format: functional; summary of the method: as §1

SMILES	EC50 [1] [µM]	EC50 [2] [µM]	EC50 [3] [µM]	EC50 [4] [µM]	EC50 [5] [µM]	IC50 [6] [µM]	IC50 [7] [µM]	IC50 [8] [µM]	IC50 [9] [µM]	CC50 [10] [µM]	selectivity ratio [11]	Ratio EC50 [12]	Ratio EC50 [13]	Ratio EC50 [14]	Ratio EC50 [15]
Cc1cc(C)cc(S(=O)(=O)c2c(C(=O)N[C@H](C)C(=O)N[C@@H](C)c3ccncc3)[nH]c3ccc(Cl)cc23)c1	0.0019	0.204	0.668	> 28.5	19.3	1.19	3.55	9.51	8.42	–	–	–	–	–	–
Cc1cc(C#N)cc(C)c1Oc1nc(Nc2ccc(C#N)cc2)nc(N)c1Br [ETRAVIRINE]	0.0161	0.0007	0.018	–	0.0046	–	–	–	0.097	> 23	–	–	–	–	–
Cc1cc(C)cc(S(=O)(=O)c2c(C(=O)N[C@@H](C)C(=O)N[C@H](C)c3ccncc3)[nH]c3ccc(Cl)cc23)c1	0.0006	0.0006	0.0006	0.742	1.26	0.61	0.3	1.7	0.49	–	–	–	–	–	–
Cc1cc(C)cc(S(=O)(=O)c2c(C(=O)N[C@H](C)C(=O)NCc3ccncn3)[nH]c3ccc(Cl)cc23)c1	0.0006	0.076	0.171	5.74	> 24.5	1.8	19.9	3.35	–	–	–	–	–	–	–
Cc1cc(C)cc(S(=O)(=O)c2c(C(=O)N[C@H](C)C(=O)NCc3ccco3)[nH]c3ccc(Cl)cc23)c1	0.0006	0.311	0.933	> 30.2	> 30.2	0.145	0.07	0.276	0.233	–	–	–	–	–	–
Cc1cc(C)cc(S(=O)(=O)c2c(C(=O)NCc3ccc4nc(N)[nH]c4c3)[nH]c3ccc(Cl)cc23)c1	0.0006	0.018	0.079	–	> 5.89	0.278	0.183	0.284	0.47	5.89	> 9810	30	132	>9810	–
Cc1cc(C)cc(S(=O)(=O)c2c(C(=O)N[C@@H](C)C(=O)NCc3ccncn3)[nH]c3ccc(Cl)cc23)c1	0.0006	0.0006	0.0006	0.38	0.779	0.47	2.86	3.14	14.3	–	–	–	–	–	–
Cc1cc(C)cc(S(=O)(=O)c2c(C(=O)N[C@H](C)C(=O)N[C@H](C)c3ccncc3)[nH]c3ccc(Cl)cc23)c1	0.0038	1.21	1.17	> 27	> 27	0.41	23.7	5.79	13.8	–	–	–	–	–	–
Cc1cc(C)cc(S(=O)(=O)c2c(C(=O)N[C@@H](C)C(=O)NCc3ccco3)[nH]c3ccc(Cl)cc23)c1	0.0006	0.0006	0.0035	0.7	1.89	0.113	1.12	14.2	9.64	–	–	–	–	–	–
Cc1cc(C)cc(S(=O)(=O)c2c(C(=O)NCC(=O)NCc3ccco3)[nH]c3ccc(Cl)cc23)c1	0.0006	0.06	< 0.0006	1.12	18.5	0.145	0.538	0.461	0.586	> 50	> 83400	>86	–	>26477	>1600
Cc1cc(C)cc(S(=O)(=O)c2c(C(=O)NCC(=O)NC(C)c3ccncc3)[nH]c3ccc(Cl)cc23)c1 (racemic)	0.0006	0.038	0.0006	0.61	13.3	–	–	–	–	47	> 78400	64	1	22227	1017
Cc1cc(C)cc(S(=O)(=O)c2c(C(=O)NCC(=O)NCc3ccncn3)[nH]c3ccc(Cl)cc23)c1	0.0006	0.0196	0.0006	0.449	2.31	0.202	0.548	0.529	0.835	> 48.8	> 81400	33	1	>3842	>743
Cc1cc(C)cc(S(=O)(=O)c2c(C(=O)NC(C)C(=O)NCc3ccccc3F)[nH]c3ccc(Cl)cc23)c1 (racemic)	0.0006	0.026	0.093	4.24	> 23.3	–	–	–	–	23.3	23300	43	155	>38775	7067
Cc1cc(C)cc(S(=O)(=O)c2c(C(=O)N[C@@H](C)C(=O)N[C@@H](C)c3ccncc3)[nH]c3ccc(Cl)cc23)c1	0.0006	0.0013	0.0006	0.612	1.28	0.43	2.59	0.44	0.86	–	–	–	–	–	–
Cc1cc(C)cc(S(=O)(=O)c2c(C(=O)NC(C)C(=O)NC(C)c3ccccc3F)[nH]c3ccc(Cl)cc23)c1 (racemic)	0.0006	0.036	0.108	> 15.2	6.47	–	–	–	–	15.2	> 25400	60	180	10790	>25387
Cc1cc(C)cc(S(=O)(=O)c2c(C(=O)NCC(=O)NCCn3c(C)cnc3[N+](=O)[O-])[nH]c3ccc(Cl)cc23)c1	0.0002	0.279	0.017	2.32	4.68	–	–	–	–	24.5	144000	1395	85	23285	11605
Cc1cc(C)cc(S(=O)(=O)c2c(C(=O)NCc3cccc(N)c3)[nH]c3ccc(Cl)cc23)c1	0.0007	0.0007	0.0007	0.024	0.086	0.041	0.066	0.064	0.035	> 53.4	> 76300	1	1	123	34
Cc1cc(C)cc(S(=O)(=O)c2c(C(=O)Nc3ccnc(C#N)c3)[nH]c3ccc(Cl)cc23)c1	0.0007	0.0007	0.065	–	> 6.84	0.023	0.072	0.306	0.514	6.84	> 9770	1	92	>9771	–
Cc1cc(C)cc(S(=O)(=O)c2c(C(=O)NC(C)c3ccccc3F)[nH]c3ccc(Cl)cc23)c1 (racemic)	0.0007	0.0007	0.103	0.969	3.96	–	–	–	–	> 51.5	> 73600	1	>147	>5656	>1384
